# Assay results reported in ChEMBL document CHEMBL1154716, “Synthesis of some new S-triazine based chalcones and their derivatives as potent antimicrobial agents” (2010).
# The source made the active and inactive calls. The rule behind the calls is not given here.
# Legend:
# Bacillus cereus [1] = test: Antimicrobial activity against Bacillus cereus at 10 ug/disk after 24 hrs by disk diffusion assay; type: functional
# Method in brief: (§1)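 Disc diffusion on 4 mm filter discs. Bacteria are grown overnight in LB at 28 C, then adjusted in saline to 1.0 × 10^5 cfu/ml. The suspension is mixed into top agar over peptone agar plates. Plates are incubated 24 h at 28 C, and growth-inhibition zone diameter is measured. Streptomycin and ampicillin controls are applied from a 1 mg/ml stock. Tests are done in duplicate.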
# Bacillus cereus [2] = test: Antimicrobial activity against Bacillus cereus at 1 umol/spot after 18 hrs by TLC-bioautographic method; type: functional
# Method in brief: (§2)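 TLC bioautography. Samples are spotted on silica gel TLC plates, then sprayed with bacteria (1.0 × 10^5 cfu/ml) in tryptic soy broth. Plates are incubated 18 h at 37 C and sprayed with 3% aqueous p-iodonitrotetrazolium violet. After a further 3 h, growth is stopped with 70% EtOH. White zones on a pink background are scored as inhibition-zone diameter with standard errors.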
# Pseudomonas aeruginosa [3] = test: Antimicrobial activity against Pseudomonas aeruginosa at 10 ug/disk after 24 hrs by disk diffusion assay; type: functional; method in brief: as §1
# Micrococcus flavus [4] = test: Antimicrobial activity against Micrococcus flavus at 1 umol/spot after 18 hrs by TLC-bioautographic method; type: functional; method in brief: as §2
# Bacillus cereus [5] = test: Antimicrobial activity against Bacillus cereus after 24 hrs by microdilution technique; type: functional
# Method in brief: (§3)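 Broth microdilution in LB medium. Inoculum is 1.0 × 10^4 cfu per well, from a saline-adjusted suspension of 1.0 × 10^5 cfu/ml. Compounds are dissolved in DMSO. Incubated 24 h at 28 C. MIC is the lowest concentration with no visible growth under a binocular microscope. MBC is read by subculture into fresh broth for 72 h, with no growth taken as 99.5% kill. OD is read at 655 nm.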
# Escherichia coli [6] = test: Antimicrobial activity against Escherichia coli at 1 umol/disk after 24 hrs by disk diffusion assay; type: functional; method in brief: as §1
# Staphylococcus aureus [7] = test: Antimicrobial activity against Staphylococcus aureus at 10 ug/disk after 24 hrs by disk diffusion assay; type: functional; method in brief: as §1
# Enterobacter cloacae [8] = test: Antimicrobial activity against Enterobacter cloacae at 1 umol/disk after 24 hrs by disk diffusion assay; type: functional; method in brief: as §1
# Salmonella typhimurium [9] = test: Antimicrobial activity against Salmonella Typhimurium at 1 umol/spot after 18 hrs by TLC-bioautographic method; type: functional; method in brief: as §2
# Escherichia coli [10] = test: Antimicrobial activity against Escherichia coli after 24 hrs by microdilution technique; type: functional; method in brief: as §3
# Staphylococcus aureus [11] = test: Antimicrobial activity against Staphylococcus aureus after 24 hrs by microdilution technique; type: functional; method in brief: as §3
# Staphylococcus aureus [12] = test: Antimicrobial activity against Staphylococcus aureus at 1 umol/disk after 24 hrs by disk diffusion assay; type: functional; method in brief: as §1
# Listeria monocytogenes [13] = test: Antimicrobial activity against Listeria monocytogenes at 1 umol/disk after 24 hrs by disk diffusion assay; type: functional; method in brief: as §1
# Salmonella typhimurium [14] = test: Antimicrobial activity against Salmonella Typhimurium after 24 hrs by microdilution technique; type: functional, Salmonella enterica subsp. enterica serovar Typhimurium; details: Salmonella enterica; method in brief: as §3
# Listeria monocytogenes [15] = test: Antimicrobial activity against Listeria monocytogenes after 24 hrs by microdilution technique; type: functional; method in brief: as §3
# Pseudomonas aeruginosa [16] = test: Antimicrobial activity against Pseudomonas aeruginosa at 1 umol/spot after 18 hrs by TLC-bioautographic method; type: functional; method in brief: as §2
# Salmonella typhimurium [17] = test: Antimicrobial activity against Salmonella Typhimurium at 1 umol/disk after 24 hrs by disk diffusion assay; type: functional, organism-based; details: Salmonella enterica subsp. enterica serovar Typhimurium; method in brief: as §1
# Enterobacter cloacae [18] = test: Antimicrobial activity against Enterobacter cloacae at 10 ug/disk after 24 hrs by disk diffusion assay; type: functional; method in brief: as §1
# Pseudomonas aeruginosa [19] = test: Antimicrobial activity against Pseudomonas aeruginosa at 1 umol/disk after 24 hrs by disk diffusion assay; type: functional; method in brief: as §1
# Salmonella typhimurium [20] = test: Antimicrobial activity against Salmonella Typhimurium at 10 ug/disk after 24 hrs by disk diffusion assay; type: functional, organism-based; details: Salmonella enterica subsp. enterica serovar Typhimurium; method in brief: as §1
# Pseudomonas aeruginosa [21] = test: Antimicrobial activity against Pseudomonas aeruginosa after 24 hrs by microdilution technique; type: functional; method in brief: as §3
# Staphylococcus aureus [22] = test: Antimicrobial activity against Staphylococcus aureus at 1 umol/spot after 18 hrs by TLC-bioautographic method; type: functional; method in brief: as §2
# Listeria monocytogenes [23] = test: Antimicrobial activity against Listeria monocytogenes at 1 umol/spot after 18 hrs by TLC-bioautographic method; type: functional; method in brief: as §2
# Listeria monocytogenes [24] = test: Antimicrobial activity against Listeria monocytogenes at 10 ug/disk after 24 hrs by disk diffusion assay; type: functional; method in brief: as §1
# Micrococcus flavus [25] = test: Antimicrobial activity against Micrococcus flavus at 10 ug/disk after 24 hrs by disk diffusion assay; type: functional; details: for zone of inhibition at 10 µg/disc: read-out: IZ; method in brief: as §1
# Escherichia coli [26] = test: Antimicrobial activity against Escherichia coli at 1 umol/spot after 18 hrs by TLC-bioautographic method; type: functional; method in brief: as §2
# Enterobacter cloacae [27] = test: Antimicrobial activity against Enterobacter cloacae at 1 umol/spot after 18 hrs by TLC-bioautographic method; type: functional; method in brief: as §2
# Micrococcus flavus [28] = test: Antimicrobial activity against Micrococcus flavus after 24 hrs by microdilution technique; type: functional; method in brief: as §3
# Escherichia coli [29] = test: Antimicrobial activity against Escherichia coli at 10 ug/disk after 24 hrs by disk diffusion assay; type: functional; method in brief: as §1
# Micrococcus flavus [30] = test: Antimicrobial activity against Micrococcus flavus at 1 umol/disk after 24 hrs by disk diffusion assay; type: functional; method in brief: as §1
# Enterobacter cloacae [31] = test: Antimicrobial activity against Enterobacter cloacae after 24 hrs by microdilution technique; type: functional; method in brief: as §3
# Bacillus cereus [32] = test: Antimicrobial activity against Bacillus cereus at 1 umol/disk after 24 hrs by disk diffusion assay; type: functional; method in brief: as §1
# [33] = Salmonella enterica subsp. enterica serovar Typhimurium
MIC (Bacillus cereus [5]),MIC (Escherichia coli [10]),MIC (Staphylococcus aureus [11]),MIC (Salmonella typhimurium [14]),MIC (Listeria monocytogenes [15]),Structure (SMILES),inhibition zone (IZ) (Bacillus cereus [1]),inhibition zone (IZ) (Bacillus cereus [2]),inhibition zone (IZ) (Pseudomonas aeruginosa [3]),inhibition zone (IZ) (Micrococcus flavus [4]),MBC (Bacillus cereus [5]),inhibition zone (IZ) (Escherichia coli [6]),inhibition zone (IZ) (Staphylococcus aureus [7]),inhibition zone (IZ) (Enterobacter cloacae [8]),MBC (Escherichia coli [10]),MBC (Staphylococcus aureus [11]),inhibition zone (IZ) (Staphylococcus aureus [12]),inhibition zone (IZ) (Listeria monocytogenes [13]),MBC (Salmonella typhimurium [14]),MBC (Listeria monocytogenes [15]),inhibition zone (IZ) (Pseudomonas aeruginosa [16]),further results
90.5 µM,181 µM,90.5 µM,181 µM,724 µM,COc1ccccc1-c1cc(-c2ccc(Nc3nc(Nc4ccccc4)nc(Nc4ccccc4)n3)cc2)nc(N)n1,inactive,inactive,inactive,0.06 millimeter,181 µM,inactive,inactive,inactive,362 µM,181 µM,inactive,inactive,362 µM,724 µM,inactive,inhibition zone (IZ) (Salmonella typhimurium [9]; [33]): inactive; inhibition zone (IZ) (Salmonella typhimurium [17]): inactive; inhibition zone (IZ) (Enterobacter cloacae [18]): inactive; inhibition zone (IZ) (Pseudomonas aeruginosa [19]): inactive; inhibition zone (IZ) (Salmonella typhimurium [20]): inactive; MBC (Pseudomonas aeruginosa [21]): 362 µM; MIC (Pseudomonas aeruginosa [21]): 181 µM; inhibition zone (IZ) (Staphylococcus aureus [22]): 0.03 millimeter; inhibition zone (IZ) (Listeria monocytogenes [23]): 0.09 millimeter; inhibition zone (IZ) (Listeria monocytogenes [24]): inactive; zone of inhibition at 10 µg/disc (Micrococcus flavus [25]): 6 mm; inhibition zone (IZ) (Escherichia coli [26]): inactive; inhibition zone (IZ) (Enterobacter cloacae [27]): inactive; MBC (Micrococcus flavus [28]): 181 µM; MIC (Micrococcus flavus [28]): 90.5 µM; inhibition zone (IZ) (Escherichia coli [29]): inactive; inhibition zone (IZ) (Micrococcus flavus [30]): 0.03 millimeter; MBC (Enterobacter cloacae [31]): 362 µM; MIC (Enterobacter cloacae [31]): 181 µM; inhibition zone (IZ) (Bacillus cereus [32]): inactive
85 µM,171 µM,171 µM,684 µM,684 µM,CC(=O)N1N=C(c2ccc(Nc3nc(Nc4ccccc4)nc(Nc4ccccc4)n3)cc2)CC1c1ccc([N+](=O)[O-])cc1 (stereo not given),inactive,0.1 millimeter,inactive,0.07 millimeter,171 µM,inactive,inactive,inactive,342 µM,342 µM,inactive,inactive,684 µM,684 µM,inactive,inhibition zone (IZ) (Salmonella typhimurium [9]): 0.1 millimeter; inhibition zone (IZ) (Salmonella typhimurium [17]): inactive; inhibition zone (IZ) (Enterobacter cloacae [18]): inactive; inhibition zone (IZ) (Pseudomonas aeruginosa [19]): inactive; inhibition zone (IZ) (Salmonella typhimurium [20]): inactive; MBC (Pseudomonas aeruginosa [21]): 684 µM; MIC (Pseudomonas aeruginosa [21]): 684 µM; inhibition zone (IZ) (Staphylococcus aureus [22]): inactive; inhibition zone (IZ) (Listeria monocytogenes [23]): 0.09 millimeter; inhibition zone (IZ) (Listeria monocytogenes [24]): inactive; zone of inhibition at 10 µg/disc (Micrococcus flavus [25]): 10 mm; inhibition zone (IZ) (Escherichia coli [26]): inactive; inhibition zone (IZ) (Enterobacter cloacae [27]): 0.09 millimeter; MBC (Micrococcus flavus [28]): 342 µM; MIC (Micrococcus flavus [28]): 171 µM; inhibition zone (IZ) (Escherichia coli [29]): inactive; inhibition zone (IZ) (Micrococcus flavus [30]): 0.04 millimeter; MBC (Enterobacter cloacae [31]): 684 µM; MIC (Enterobacter cloacae [31]): 684 µM; inhibition zone (IZ) (Bacillus cereus [32]): inactive
176 µM,176 µM,176 µM,352 µM,704 µM,Nc1nc(-c2ccc(Nc3nc(Nc4ccccc4)nc(Nc4ccccc4)n3)cc2)cc(-c2ccc([N+](=O)[O-])cc2)n1,inactive,inactive,inactive,0.07 millimeter,352 µM,inactive,inactive,inactive,352 µM,352 µM,inactive,inactive,704 µM,704 µM,inactive,inhibition zone (IZ) (Salmonella typhimurium [9]; [33]): inactive; inhibition zone (IZ) (Salmonella typhimurium [17]): inactive; inhibition zone (IZ) (Enterobacter cloacae [18]): inactive; inhibition zone (IZ) (Pseudomonas aeruginosa [19]): inactive; inhibition zone (IZ) (Salmonella typhimurium [20]): inactive; MBC (Pseudomonas aeruginosa [21]): 704 µM; MIC (Pseudomonas aeruginosa [21]): 352 µM; inhibition zone (IZ) (Staphylococcus aureus [22]): inactive; inhibition zone (IZ) (Listeria monocytogenes [23]): 0.1 millimeter; inhibition zone (IZ) (Listeria monocytogenes [24]): inactive; inhibition zone (IZ) (Micrococcus flavus [25]): inactive; inhibition zone (IZ) (Escherichia coli [26]): inactive; inhibition zone (IZ) (Enterobacter cloacae [27]): inactive; MBC (Micrococcus flavus [28]): 704 µM; MIC (Micrococcus flavus [28]): 352 µM; inhibition zone (IZ) (Escherichia coli [29]): inactive; inhibition zone (IZ) (Micrococcus flavus [30]): inactive; MBC (Enterobacter cloacae [31]): 352 µM; MIC (Enterobacter cloacae [31]): 176 µM; inhibition zone (IZ) (Bacillus cereus [32]): inactive
